Compound activity (PubChem)
Xi reactivation – reactivates the inactive X chromosome in mouse fibroblasts. XiGFP mouse fibroblasts, % GFP-positive cells imaging, 3 d; cells co-treated with 5-aza-dC sensitizer; scaled so ellipticine positive control = 100%. activation, % at 7.58 µM. hit rate 0.055% among 360,000;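 active = mean normalized replicate activation at least 10% and every replicate at or above 10%; inconclusive = only one of the two criteria met; inactive = mean below 10% and not all replicates reach 10%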;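 note: 0% = median of on-plate neutral control wells and 100% = ellipticine 6 µM median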
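System: XiGFP fibroblasts, SV40-immortalized. Medium: DMEM plus 5-aza-dC sensitizer. Doses: single point. Timing: 3 d treatment, 15 min room-temperature fixation. Control set: ellipticine 6 µM.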
Cneo AK release – Cryptococcus neoformans lysis via adenylate kinase release; C. neoformans lysis, adenylate kinase release luminescence, 4 h; normalised: neutral wells 0, clomiphene wells 100; lysis activity, % at 15 µM; hit rate 0.2% among 360,000; AID 651654;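 active = mean lysis activity across replicates of at least 80%, whatever share of replicates individually reach that level; inactive = mean lysis activity below 80%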
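Assay system: log-phase C. neoformans yeast / Quantity: yeast cell density of 5 × 10^6 cells/mL / Medium: fresh YPD growth medium / Compound: single dose / Timing: static 4 h at 37 °C with compound, 1 h detection / Measured by: adenylate kinase release luminescence / Read-out: lysis from increased AK signal / Benchmarks: Clomiphene as positive lysis control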
DENV2 CPE rescue – DENV2-induced cell death inhibition. hit rate 1.7% among 350,000. DENV2-infected cells, cytopathic effect rescue, plate reader. AID 651640. CPE inhibition, % at 9.99 µM; in the data active = CPE inhibition above about 20%, passing the limit was not always enough; inconclusive = no clear call, values can overlap the other calls; tested in BHK-21 cells;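 note: 0% = median of neutral control wells and 100% = median of positive control wells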
Statin myotox sup – suppression of simvastatin myotoxicity; C2C12 myotubes + simvastatin, ATP luminescence, 48 h; scaled: DMSO 0, geranylgeraniol control 100; rescue of ATP level, % at 7.49 µM; hit rate 0.78% among 330,000;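 active = mean ATP rescue above about 67%, or every replicate alone reaching that limit, limit read from the data, passing the limit was not always enough; inconclusive = no clear call, values can overlap the other calls; inactive = mean under the limit and some replicate under it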;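 note: myotubes were challenged with 10 µM simvastatin during compound exposure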
Numbers without * were called inactive; ? = inconclusive; / = no result given; ! = a repeat was not active. Most compounds without a hit are left out; they make up all but 2.1% or so of the library.

SMILES	Xi reactivation	Cneo AK release	DENV2 CPE rescue	Statin myotox sup
O=C(c1cccnc1)N1C[C@@H]2[C@H](c3ccccc31)[C@H](CO)N2CC1CCCCC1	0.0	1.1	29.2*	-14.0
C[C@@H]1CCCCO[C@H](CN(C)S(=O)(=O)c2ccc(Cl)cc2)[C@H](C)CN([C@H](C)CO)C(=O)c2cc(NS(=O)(=O)c3cccs3)ccc2O1	0.4	74.8	6.9	/
COCCN(C(=O)COC(=O)CC(C)c1ccccc1)c1c(N)n(Cc2ccccc2)c(=O)[nH]c1=O (stereo unspecified)	0.0	/	30.7*	/
CN(C[C@@H]1N[C@H](CO)[C@@H]1c1ccc(C2=CCCC2)cc1)S(C)(=O)=O	0.0	43.2	3.9	6.1
O=C(Nc1nnc(-c2ccc(Br)cc2)o1)c1ccco1	/	-19.8	/	-6.3
N#C[C@@H]1[C@H](c2ccccc2-c2cccc(F)c2)[C@H](CO)N1C(=O)C1CCCC1	0.3	/	36.7*	/
Cc1noc(C)c1NC(=O)Nc1ccc2c(c1)C(=O)N(C)[C@H]1CC[C@H](CC(=O)N[C@@H]3CCN(Cc4ccccc4)C3)O[C@@H]1CO2	0.1	2.3	-2.1	31.7
O=C(C[C@H]1CC[C@@H]2[C@H](COC[C@H](O)CN2C(=O)c2ccccc2)O1)Nc1ccc(-c2ccccc2)cc1	0.4	-6.0	55.2*	33.7
COc1ccc(C2(C)CC(C)(C)Nc3ccccc32)cc1 (stereo unspecified)	0.1	-1.4	26.4*	2.4
C[C@@H]1CCCCO[C@H](CN(C)S(=O)(=O)c2cccs2)[C@H](C)CN([C@@H](C)CO)C(=O)c2cc(NS(=O)(=O)c3ccc(Cl)cc3)ccc2O1	0.0	44.7	31.4*	/
CCc1ccc(O)c(CNCCNCc2cc(CC)ccc2O)c1	0.0	0.0	72.8*	-55.3
O=c1cc(-c2ccncc2)oc2c1ccc1ccccc12	0.2	-1.0	3.1	8.0
COc1ccc(NC(=O)N(C)C[C@@H]2OCCCC[C@H](C)Oc3ccc(NC(=O)Nc4c(C)noc4C)cc3C(=O)N([C@@H](C)CO)C[C@H]2C)cc1	-1.0	-1.1	-2.0	-16.9
CC(C)N=Cc1c(O)[nH]c2ccccc12	/	-1.0	/	82.9*
CCCCN(C(=O)CSc1nnc(-c2ccco2)o1)c1c(N)n(Cc2ccccc2)c(=O)[nH]c1=O	0.2	0.9	4.7	5.0
CO[C@@H]1CN(C)C(=O)c2cc(NS(=O)(=O)c3ccccc3)ccc2OC[C@H](C)N(C)C[C@H]1C	0.1	-2.2	20.9*	-0.2
CCOC(=O)N1CCC(NCCNC(=O)c2ccc(F)c(F)c2)CC1	0.4	-0.9	21.1*	0.2
COC(=O)[C@H]1[C@H](CO)[C@H]2Cn3c(ccc(/C=C/c4ccccc4)c3=O)[C@H]2N1C(=O)c1cnccn1	0.7	2.6	-7.3	26.3
CCN(CC(=O)Nc1c(F)cccc1F)C(=O)C1CCN(S(=O)(=O)c2ccc(F)cc2)CC1	0.0	1.2	28.4*	-10.7
COc1ccc(C(C)NC(=O)c2ccccc2Cl)cc1OC (stereo unspecified)	0.0	-1.4	64.3*	/
C[C@H](CO)N1C[C@H](C)[C@H](CN(C)C(=O)Cc2ccccc2)OCCCC[C@H](C)Oc2ccc(NC(=O)Nc3ccc(C(F)(F)F)cc3)cc2C1=O	4.1	-3.2	11.8	97.1*
COc1ccc(NC(=O)Nc2ccc3c(c2)C(=O)N([C@H](C)CO)C[C@H](C)[C@@H](CN(C)C(=O)NC2CCCCC2)O3)cc1	4.5	-0.3	39.2*!	9.0
Cc1noc(C)c1S(=O)(=O)N(C)C[C@H]1Oc2c(cccc2N(C)C)C(=O)N([C@@H](C)CO)C[C@@H]1C	-0.5	1.2	-5.8	-9.1
COc1ccccc1C(=O)Nc1ccc2c(c1)C(=O)N(C)[C@H]1CC[C@@H](CC(=O)NCCc3ccncc3)O[C@H]1CO2	0.1	1.1	3.6	-0.8
COc1ccc2c3c(n(C)c2c1)[C@@H](CO)N(C(=O)C1CCCC1)CC31CN(C(=O)Nc2cccc(F)c2)C1	0.0	/	77.3*	/
CC(C)(C)OC(=O)N1CCC(NC(=O)c2nc[nH]c2C(=O)NCC(=O)OCc2ccccc2)CC1	0.0	-0.3	38.3*	-0.9
COc1ccc(-c2ccccc2[C@H]2[C@@H](C#N)N(C(=O)C3CC3)[C@@H]2CO)cc1	0.1	/	-0.5	/
